Screens (PubChem)
A selection: hits, their analogues and other compounds. The true share with any hit is near 2%.
Lipid droplet – modulators of hepatic lipid droplet formation; AML12 mouse hepatocytes, oleate lipid droplets, BODIPY imaging; inhibition, % at 6.5 µM; 240,000 tested, 0.4% active; AID 1656;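 active means lipid droplet intensity inhibited by at least 50%, with more than 500 cells counted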
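Assay system: AML12 hepatocytes (mouse) / Also added: 100 µM oleic acid challenge / Times: overnight treatment with compound plus oleate / Detection: high-content imaging of BODIPY-stained droplets and DAPI nuclei / Evaluation: % inhibition of lipid droplet signal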
GRK2 aptamer HTS – blocks RNA aptamer binding to human GRK2; inhibition of aptamer binding, % at 10 µM; 330,000 tested, 0.59% active; P25098; AID 488847; bead flow cytometry, FAM-aptamer displacement from GRK2;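 active means inhibition of aptamer binding above 40%, roughly 3 SD of noise, on plates passing a quality check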;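 further: median bead fluorescence of bound FAM aptamer so fluorescent compounds give negative values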
NTR1 ag – NTR1 (human) agonism | P30989 | NTR1-U2OS beta-arrestin-GFP spot imaging, agonist mode | activation, % at 20 µM | 330,000 tested, 0.17% active | AID 493036;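 active means activation at or above 40% of the spot to cytoplasm intensity ratio, with at least 20 cells analyzed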;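 further: 0% = DMSO without peptide and 100% = 100 nM NTR1 peptide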
Target sequence (P30989 whole entry, looked up): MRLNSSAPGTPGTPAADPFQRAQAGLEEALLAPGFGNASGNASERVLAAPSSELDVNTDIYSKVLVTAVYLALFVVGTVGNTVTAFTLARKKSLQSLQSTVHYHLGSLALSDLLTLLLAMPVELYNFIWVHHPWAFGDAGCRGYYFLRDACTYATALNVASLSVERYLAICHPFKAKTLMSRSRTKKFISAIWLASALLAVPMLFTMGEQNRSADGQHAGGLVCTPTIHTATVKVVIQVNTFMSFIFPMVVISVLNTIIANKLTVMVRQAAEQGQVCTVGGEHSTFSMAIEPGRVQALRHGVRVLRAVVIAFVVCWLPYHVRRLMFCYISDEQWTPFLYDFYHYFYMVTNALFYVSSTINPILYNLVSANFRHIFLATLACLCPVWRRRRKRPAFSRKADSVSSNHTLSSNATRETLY
Beta2AR agonist – agonists of human beta-2 adrenergic receptor inducing internalization; AID 504454; Am2.2-beta2AR cells, FAP receptor internalization, flow cytometry; P07550; response, % (no concentration beside the values); 340,000 tested, 0.43% active;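 active means response above a set limit, near 3 SD of response in nonfluorescent compounds, cut at about 42% in these data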
TAG inh – triacylglycerol accumulation inhibition; H9c2 cells, Nile Red lipid (TAG) fluorescence; cells loaded with 200 µM oleic acid; inhibition, % at 12.5 µM; 230,000 tested, 0.66% active; AID 651582;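 active means pattern-corrected inhibition of lipid staining of at least 50% with the nuclear-stain viability signal not falling by more than 50%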;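 further: 0% = DMSO wells and 100% = triacsin C control wells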
Arr AP2 block – inhibitors of human beta-arrestin and AP2 interaction; FITC-arrestin peptide / GST-AP2 beads, flow cytometry; AP2 beta2 appendage carries R879A mutation; inhibition, % at 10 µM; 340,000 tested, 0.31% active; AID 504490;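 active means inhibition above a set limit, near 3 SD of compounds lacking own fluorescence, cut at about 54% in these data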;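 further: plate controls were DMSO wells for no effect and 5 µM unlabelled arrestin peptide for full effect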
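Test system: GST-tagged AP2 beta2-adaptin appendage (R879A) on 4 µm glutathione beads; also added: fluorescein-tagged arrestin peptide at 50 nM final; timing: 12 min plus 1 h, RT; signal: flow cytometry, FL1 (488/535 nm); read-out: percent drop in bead-associated FITC signal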
GRK2 CP1 – human GRK2 inhibition confirmation, cherry pick 1 | AID 504451 | 2,000 tested, 4% active | shares compounds with GRK2 aptamer HTS | aptamer displacement, % at 10 µM | bead-bound GRK2, FAM-aptamer displacement, flow cytometry;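 active means aptamer displacement above 40%, near three times the noise of non-fluorescent compounds, on plates passing quality checks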;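 further: negative values mostly reflect intrinsic compound fluorescence rather than true enhancement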
Aptamer quench – quenches fluorescent RNA aptamer, GRK2 hit artifact; shares compounds with GRK2 aptamer HTS; AID 504521; fluorescence change (kMESF span), kMESF (no concentration beside the values); 110 tested, under 10 active; Fluorescent RNA aptamer beads, quenching, flow cytometry; hits give high values;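 active means compounds whose bead fluorescence drops by more than 37 kMESF across the dose range, marking them as dye quenchers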
Aptamer quench SP – counter-screen for GRK2 aptamer inhibitors: fluorescent aptamer quenchers; shares compounds with GRK2 aptamer HTS; 2,000 tested, under 10 active; Carboxyfluorescein RNA aptamer on beads, flow cytometry quenching; hits give low values; fluorescence response (% of DMSO), % at 10 µM; AID 504580;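 active means compounds that quench the bead-bound fluorescent RNA probe, cutting fluorescence to under half of the solvent control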;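 further: counterscreen run without GRK2 so only probe quenching by compound is measured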
GRK2 confirm 2 – confirmation of human GRK2 inhibitors binding RNA aptamer site. shares compounds with GRK2 aptamer HTS. bead-bound GRK2, FAM-aptamer displacement, flow cytometry. inhibition of aptamer binding, % at 10 µM. 360 tested, under 10 active;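 active means inhibition of aptamer binding above 40%, about triple the noise seen with nonglowing compounds, on plates passing quality control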;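 further: negative values mostly come from compounds that fluoresce themselves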
FAM quench SP – counter-screen for GRK2 binding hits: quenchers of fluorescent RNA aptamer; shares compounds with GRK2 aptamer HTS; carboxyfluorescein RNA aptamer beads, flow cytometry quenching; hits give low values; fluorescence response vs DMSO, % at 10 µM; 360 tested, under 10 active; AID 588494;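 active means response vs DMSO under 50%, meaning signal dropped by over half, treated as fluorescence quencher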;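 further: labelled aptamer on streptavidin beads without GRK2 as a quench counter-screen; 100% = bead fluorescence of DMSO wells and lower means quenching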
FAM quench PS1 – counter-screen for GRK2 aptamer binding inhibitors: aptamer fluorescence quenching; shares compounds with GRK2 aptamer HTS; Bead-bound FAM RNA aptamer fluorescence quenching, flow cytometry; hits give low values; fluorescence ratio to DMSO, % at 11.1 µM; 35 tested, under 10 active; AID 588496;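 active means compounds that dim the fluorescent label, raw bead signal shifting by over 33 units between lowest and highest dose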
* hit, by the source's call; . = not tested or not shown.

SMILES	Lipid droplet	GRK2 aptamer HTS	NTR1 ag	Beta2AR agonist	TAG inh	Arr AP2 block	GRK2 CP1	Aptamer quench SP	others
COc1cccc(NC(=O)CCCCCN2C(=O)[C@@H]3Cc4ccccc4CN3C2=O)c1	1	0	0	-8	.	6	1	94
O=C(NCc1ccccc1Cl)c1cccc(NC2=NC3CS(=O)(=O)CC3S2)c1 (configuration not stated)	-8	2	-1	5	3	-3	-2	97
O=C(Nc1cccc(-c2ccc(N3CCOCC3)nn2)c1)c1ccccc1	.	0	1	3	16	-3	19	100	Aptamer quench=-1.6
Cc1ccccc1-n1c(SCC(=O)N2CCN(c3ccccn3)CC2)nnc1N1CCOCC1	.	1	0	-7	3	25	.	.
CC(C)C(C(=O)O)N1C(=O)/C(=C/C=C/c2ccco2)SC1=S (configuration not stated)	.	95*	-2	-1	1	13	55*	96	Aptamer quench=5.8
CN(C)c1cc(-c2ccc(Br)cc2)oc(=O)c1Cl	6	5	2	-1	5	-14	.	.
COc1cc(OC)c2ccc(=O)oc2c1C(CCN1CCCC(C)C1)c1ccc2c(c1)OCO2 (configuration not stated)	6	0	-3	12	42	4	.	.
Cc1cccc(CCNC(=O)CCS(=O)(=O)c2ccc(Br)cc2)c1	1	1	-1	7	-1	5	2	104	FAM quench PS1=101
COc1cc(C(=O)OCC(=O)N2CCN(C(C)=O)CC2)ccc1OCC(C)C	.	4	1	-7	23	5	.	.
O=C(CSc1cn(CCNC(=O)c2cccs2)c2ccccc12)NC1CCCCC1	-13	7	0	-11	12	6	.	.	GRK2 confirm 2=-26;FAM quench SP=97
CC(C)c1ccc(NC(=S)NCc2cccs2)cc1	2	0	-2	-18	.	16	.	.
Cc1cc(NC(=O)Nc2ccc3c(ccn3C)c2)sn1	.	0	2	-1	-2	7	0	99
CC12CCC(C(=O)n3c1nc1ccccc13)C2(C)C (configuration not stated)	.	36	1	25	.	-1	0	91
O=C(COc1coc(CN2CCCc3ccccc32)cc1=O)Nc1ccc([N+](=O)[O-])cc1	.	62*	0	0	15	42	-5	100
O=C(COc1ccccc1C(=O)O)Nc1cccc2ccccc12	.	2	-2	-10	3	1	.	.
O=C(/C=C/c1cccs1)Nc1nncs1	20	3	0	22	4	7	.	.
c1ccc(OCCNc2ccn3nc(-c4ccco4)cc3n2)cc1	.	.	.	.	6	.	.	.
COc1ccc(OC)c(/C=N/NC(=O)c2ccncc2)c1	-1	57*	0	-6	.	44	-1	99
CCCn1c(SC(C)C(=O)NCC2CCCO2)nc2sc3c(c2c1=O)CCC3 (configuration not stated)	.	1	1	-7	26	-13	.	.	GRK2 confirm 2=-8;FAM quench SP=98
CS(=O)c1ccc(-n2c(=O)n(Cc3ccccc3)c(=O)c3[nH]cnc32)cc1 (configuration not stated)	.	0	0	0	.	5	.	.
O=C(NN1C(=O)/C(=C/C=C/c2ccco2)SC1=S)c1ccncc1	-3	79*	0	4	4	48	12	101
COc1cccc(CN2CCN(Cc3cccc(Br)c3)CC2)c1OC	-7	55*	0	17	.	4	1	98
O=C(Cc1ccccc1)Nn1c(-c2ccccc2F)nc2ccccc2c1=O	2	1	0	-1	-3	-18	.	.
Cc1ccc(-c2csc3ncn(CC(=O)NCC(c4ccco4)N4CCCC4)c(=O)c23)cc1 (configuration not stated)	.	78*	-1	9	-4	-2	-4	92
COc1ccc(C(=O)NCc2ccc3c(c2)cc(C)n3C)cc1OC	-2	5	1	-2	0	35	1	96
SMILES	Lipid droplet	GRK2 aptamer HTS	NTR1 ag	Beta2AR agonist	TAG inh	Arr AP2 block	GRK2 CP1	Aptamer quench SP	others
Cc1ccc(S(=O)(=O)N2CCC(=O)N(CCOC(=O)NCc3ccccc3)CC2)cc1	-3	0	-2	.	.	.	.	.
CC1CCN(S(=O)(=O)c2ccc3c(c2)N(CC(=O)NCCCN2CC(C)CC(C)C2)C(=O)CS3)CC1 (configuration not stated)	-1	0	0	4	.	1	.	.
Cn1c(N2CCN(C(c3ccccc3)c3ccccc3)CC2)nc2ccccc21	15	98*	14	17	2	13	-2	151
Cc1cccc(C(=O)N2CCN(c3ccccn3)CC2)c1	-30	75*	-1	-11	.	9	0	95
CCCCNC(=O)C1(C)CCCCN1C(=O)c1csnn1 (configuration not stated)	.	.	.	.	13	.	.	.
O=C(C1CCCCCC1)N1CC[C@@H](N2CCC(O)CC2)[C@H](O)C1	2	31	1	3	-2	36	-5	102
COc1ccc(Cl)cc1-c1cc(C(=O)Nc2ccc(Br)cc2)[nH]n1	.	.	.	.	-6	.	.	.
O=C(Nc1ccc(Cl)cn1)c1ccc(-c2cc(Cl)ccc2Cl)o1	.	42*	1	4	.	-8	.	.	GRK2 confirm 2=-26;FAM quench SP=100
O=C(CNS(=O)(=O)c1ccccc1)N/N=C/c1ccccc1[N+](=O)[O-]	-4	12	0	-3	.	22	.	.
Cc1ccc(C2CC(=O)Nc3cc4c(cc32)OCCO4)s1 (configuration not stated)	12	6	2	1	.	-5	-2	101
O=C(CCNS(=O)(=O)c1ccc(Br)cc1)NC1CCCCC1	10	0	-1	5	-9	27	.	.
O=C(N/N=C/c1c[nH]c2ccccc12)C1CC1c1ccccc1 (configuration not stated)	-25	5	23	1	.	0	.	.
